Reference: paper PMC8040281 (EClinicalMedicine, 2021)
“Also recorded” adds a separate entry of the source. Read-outs that look alike come from different tables or passages of the source.

How the values were obtained:
[1] = type: in vivo, human
[2] = clinical; conditions: human, in vivo, po
[3] = 12-lead ECG and 24-hour Holter monitoring; type: in vivo, human; conditions: ECG and Holter monitoring around first dose
Summary of the method: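 Oral test compound given once daily, first two doses 3–7 days apart. 12-lead ECGs were part of safety assessments. 24-hour digital Holter monitoring was run around the first dose to detect QTc changes.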

[4] = system: metastatic or advanced solid malignant tumors; assay: Anti-tumor activity, RECIST 1.1, investigator assessed; type: in vivo, human
Summary of the method: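 Investigator-assessed RECIST 1.1 response in patients with measurable disease. Oral test compound given once daily continuously, alone or ~2 h before IV paclitaxel at label or institutional dose and schedule. Time to progression is given as a median in weeks by tumor type and KRAS status.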

[5] = First-in-human dose escalation: DLTs and MTD/RP2D; type: in vivo
Summary of the method: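 Oral test compound once daily, starting at 60 mg/m2 (0.1 of preclinical non-severely toxic dose). Accelerated titration used 100% increments until ≥Grade 2 toxicity (alopecia excepted), then 3+3 with 25–50% steps. BSA-based dosing (actual dose −20 to +15% of calculated) later switched to flat doses to nearest 50 mg. Taxanes given IV. Toxicity graded by investigator per CTCAE v4.03.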

[6] = system: NSCLC cell lines harboring KRAS mutations; conditions: nonclinical studies; ref [15]; cited from earlier work
[7] = TEAE, all dose levels, label TVB-2640 = monotherapy
[8] = across all dose levels, label TVB-2640 = monotherapy

Cc1nnc(-c2cc(C(=O)N3CCC(c4ccc(C#N)cc4)CC3)c(C)cc2C2CCC2)[nH]1 [TVB-2640]
Any TEAE ([1]; Any Grade, N = 76 monotherapy, N = 55 + paclitaxel): 75 (98.7) n (%)
Blood and lymphatic system disorders ([1]; TEAE, Any Grade): 11 (14•5) n (%)
Eye disorders ([1]; TEAE, Any Grade): 38 (50.0) n (%)
Gastrointestinal disorders ([1]; TEAE, Any Grade): 52 (68.4) n (%)
Infections and infestations ([1]; TEAE, Any Grade): 36 (47.4) n (%)
Investigations ([1]; TEAE, Any Grade): 22 (28•9) n (%)
Metabolism and nutrition system disorders ([1]; TEAE, Any Grade): 31 (40•8) n (%)
Musculoskeletal and connective tissue disorders ([1]; TEAE, Any Grade): 20 (26•3) n (%)
Nervous system disorders ([1]; TEAE, Any Grade): 27 (35•5) n (%)
Respiratory, thoracic, and mediastinal disorders ([1]; TEAE, Any Grade): 34 (44•7) n (%)
Skin and subcutaneous tissue disorders ([1]; TEAE, Any Grade): 63 (82.9) n (%)
PPE syndrome, incidence [1, 7]: 46%
alopecia, incidence [1, 7]: 61%
fatigue, incidence [1, 7]: 37%
decreased appetite, incidence ([1]; TEAE, monotherapy): 26%
dry eye, incidence ([1]; TEAE, monotherapy): 17%
dry skin, incidence ([1]; TEAE, monotherapy): 22%
lacrimation increased, incidence ([1]; TEAE, monotherapy): 13%
rash, incidence ([1]; TEAE, monotherapy): 11%
skin exfoliation, incidence ([1]; TEAE, monotherapy): 12%
Blood and lymphatic system disorders ([1]; TEAE, ≥Grade 3): 3 (3•9) n (%)
Eye disorders ([1]; TEAE, ≥Grade 3): 3 (3.9) n (%)
Gastrointestinal disorders ([1]; TEAE, ≥Grade 3): 3 (3.9) n (%)
Infections and infestations ([1]; TEAE, ≥Grade 3): 5 (6.6) n (%)
Investigations ([1]; TEAE, ≥Grade 3): 6 (7•9) n (%)
Metabolism and nutrition system disorders ([1]; TEAE, ≥Grade 3): 5 (6•6) n (%)
Musculoskeletal and connective tissue disorders ([1]; TEAE, ≥Grade 3): 3 (3•9) n (%)
Nervous system disorders ([1]; TEAE, ≥Grade 3): 1 (1•3) n (%)
Respiratory, thoracic, and mediastinal disorders ([1]; TEAE, ≥Grade 3): 2 (2•6) n (%)
Skin and subcutaneous tissue disorders ([1]; TEAE, ≥Grade 3): 8 (10.5) n (%)
adverse events resulting in dose reduction, patients [1, 8]: 28%
adverse events resulting in treatment discontinuation, patients [1, 8]: 22%
>Grade 2 skin or eye toxicities at the MTD ([1]; human, in vivo): no >Grade 2 skin or eye toxicities were observed
patients with serious pneumonitis ([1]; label TVB-2640 = monotherapy): not observed
Any ≥Grade 3 TEAE ([1]; ≥Grade 3, N = 76 monotherapy, N = 55 + paclitaxel): 44 (57.9) n (%)
Tmax [2]: ~4 h
half-life [2]: 600 to 780 min
QTc prolonging effect [3]: no clinically relevant QTc prolonging effect; also recorded: no significant gastrointestinal or serum chemistry toxicities or evidence of QTc prolongation; also recorded: no evidence of QTc prolongation
PR rate (confirmed) / best response of CR or PR ([4]; 6/53 evaluable patients with paclitaxel, label TVB-2640 = monotherapy): no patient treated with monotherapy had a complete or partial response; also recorded: No patient had a best response of complete response (CR) or partial response (PR)
time to progression (TTP), NSCLC KRAS^WT disease ([4]; median, N = 6 monotherapy, label TVB-2640 = monotherapy): 5 weeks
time to progression (TTP), NSCLC KRAS^MUT disease ([4]; median, N = 11 monotherapy, label TVB-2640 = monotherapy): 22 weeks
patients who experienced SD ([4]; monotherapy, 29/69 evaluable patients): 42%
DLT: PPE syndrome ([5]; Grade 3 with paclitaxel, label TVB-2640 = monotherapy): 3 n
DLTs, total number ([5]; all dose levels, label TVB-2640 = monotherapy): 6
nature of DLTs ([5]; in vivo): reversible skin and ocular effects
DLTs at 200 mg flat dose ([5]; label TVB-2640 = monotherapy (N = 6)): no DLTs observed
DLT: Grade 3 corneal edema ([5]; monotherapy): 1 n
DLT: iritis ([5]; monotherapy): 1 n
DLT: keratitis ([5]; monotherapy): 1 n
patients with DLTs at 250 mg flat dose ([5]; monotherapy, bilateral eye keratitis and PPE syndrome): 2 of 6
flat dose equivalent of the MTD/RP2D ([5]; monotherapy, depending on body surface area): 150 to 200 mg

TVB-3166
sensitivity of KRAS^MUT versus KRAS^WT NSCLC cell lines to killing [6]: more sensitive to killing with FASN inhibition than KRAS wild-type (KRAS^WT) lines
